According to PubChem BioAssay AID695 (The Scripps Research Institute Molecular Screening Center, 2007):

Biological target: Steroidogenic factor 1 (Homo sapiens) (UniProt Q13285)
Test: SF-1 driven luciferase reporter response, dose response, counter-screen for RORA activator project, CHO-K1 cells (AID 695)
Conditions: CHO-K1 SF1 luciferase transactivation, luminescence
Summary of the method: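 Material: CHO-K1 cells with Gal4-SF-1 fusion and luciferase reporter. Compound: 10-point 1:3 dilution series from nominal 100 µM top dose. Incubation: 20 h compound treatment, 37 °C. Detection: SteadyLite luminescence. Evaluation: EC50 from four-parameter dose-response curve fit. Replicates: triplicate.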

SMILES | EC50 [nM]
C=CCOc1ccc(/C=C/C(C)=N\O)cc1 | 1020
O=C1COc2ccc(OCc3ccc(F)cc3)cc21 | 1710
